From BindingDB's records for doi:10.1021/acs.jmedchem.1c00739 (2021)

Target: Protein kinase C alpha type (Homo sapiens, UniProt P17252)
Test: Displacement of [3H]-PDBu from recombinant human PKCalpha at 30 uM by scintillation counter method relative to control
Procedure, shortened: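 Competition of 2 nM [3H]PDBu by test ligand at a single fixed concentration (value in line); 50 mM Tris-HCl pH 7.4, 100 μg/mL porcine brain phosphatidylserine, 5 mg/mL bovine IgG, 0.003% Tx-100, 20 ng/tube enzyme; 0.1 mM Ca2+ for PKCα, 1 mM EGTA for PKCε. 5 min at 37 °C, PEG precipitation, bound and free counted separately; nonspecific with 10 μM cold PDBu; triplicates.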

Inhibition: 21%
Structure (SMILES): Cc1ccc(-c2cn(CC3(CO)C/C(=C\CC(CC(C)C)CC(C)C)C(=O)O3)nn2)cc1 (stereo unspecified)
